Data on one compound can be found in ChEMBL document CHEMBL3526151, “Reversible disulfide formation of the glutamate carboxypeptidase II inhibitor E2072 results in prolonged systemic exposures in vivo” (Drug Metab Dispos, 2012).

Data set [1] is described as follows: Apparent volume of distribution in Sprague-Dawley rat at 10 mg/kg, po administered via gavage measured under fed conditions by LC-MS/MS analysis. The class given is ADME, organism-based. Details: dose 10 mg/kg, route oral. To be noted: in vivo. The essentials: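 Nonfasted male Sprague-Dawley rats given a single 10 mg/kg oral dose in 50 mM HEPES buffered saline, pH 7.4. Plasma collected 0.25–24 h into heparin/NEM tubes and assayed by LC-MS/MS. Noncompartmental parameters derived, including Cl/F and Vd/F. Mean ± S.D., n = 6–9.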

Data set [2] is described as follows: Cmax in Sprague-Dawley rat at 10 mg/kg, iv by LC-MS/MS analysis. To be noted: in vivo. The class given is ADME, organism-based. Also noted: dose 10 mg/kg, route intravenous. The method, boiled down: (§1)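 Male Sprague-Dawley rats dosed intravenously at 10 mg/kg (n = 6). Blood sampling extended to 7 days into heparin tubes containing NEM. Plasma assayed for parent and homodisulfide by LC-MS/MS, calibration range 1–5000 ng/ml. Noncompartmental analysis, t1/2 = 0.693/λz. Mean ± S.D.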

Data set [3] in a line: AUC(0 to last) in Sprague-Dawley rat at 10 mg/kg, iv by LC-MS/MS analysis. Also noted: time 0 - last, dose 10 mg/kg, route intravenous. It counts as ADME, organism-based. The following applies: plasma. The essentials: as §1
In data set [4] the test system is Cynomolgus monkey. As to the kind of experiment: AUC(0 to infinity) in cynomolgus monkey at 5 mg/kg, iv administered as bolus injection by LC-MS/MS analysis. Details: time infinity, dose 5 mg/kg, route intravenous. It counts as ADME, organism-based, Macaca fascicularis, Plasma. To be noted: in vivo. The method, boiled down:
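Cynomolgus monkeys (n = 3) given a 5 mg/kg intravenous bolus via cephalic or saphenous vein. Dosing solution in 50 mM HEPES, TCEP-treated. Arterial cannula blood collected up to 9 days into heparin/NEM tubes. Plasma assayed by LC-MS/MS. Noncompartmental analysis.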

For data set [5], the system named is Cynomolgus monkey. As to the kind of experiment: Apparent oral clearance in cynomolgus monkey at 5 mg/kg, po by LC-MS/MS analysis. The class given is ADME, organism-based, Macaca fascicularis. Details: dose 5 mg/kg, route oral. To be noted: in vivo. The method, boiled down: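 Cynomolgus monkeys (n = 3) dosed orally at a nominal 5 mg/kg in TCEP-treated 50 mM HEPES solution. Blood taken via iliac or femoral arterial cannula up to 9 days into heparin/NEM tubes. Plasma analyzed by LC-MS/MS. Cl/F and Vd/F derived noncompartmentally.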

Data set [6] is described as follows: Phase 2 metabolic stability in rat liver microsomes assessed as compound remaining at 10 uM measured for 1 hr by LC-MS/MS analysis. The class given is ADME. The following applies: read-out: Stability. The method, boiled down: (§2)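 Glucuronidation in liver microsomes of the named species, 0.5 mg/ml protein, compound at 10 μM final, in 50 mM Tris-HCl pH 7.5 with 8 mM MgCl2 and 25 μg/ml alamethicin. Preincubated at 37°C, then started with 2 mM UDPGA (final); cofactor-free controls run alongside. Duplicate reactions, sampled up to 1 h, quenched with cold acetonitrile plus internal standard; disappearance followed by LC-MS/MS.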

The nature of data set [7]: Phase 1 metabolic stability in dog liver microsomes assessed as compound remaining at 10 uM measured for 1 hr by LC-MS/MS analysis in absence of cofactors. It counts as ADME, Canis lupus familiaris. The following applies: read-out: Stability. The method, boiled down: (§3)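 Cofactor-free controls were run for each microsomal incubation: 0.5 mg/ml liver microsomes with 10 µM compound, omitting cofactors, so that cofactor-independent degradation could be measured. Samples were taken up to 1 h, quenched with acetonitrile containing internal standard, and the percent remaining was determined by LC-MS/MS.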

Data set [8] in a line: Phase 1 metabolic stability in monkey liver microsomes assessed as compound remaining at 10 uM measured for 1 hr by LC-MS/MS analysis in absence of cofactors. The class given is ADME, Macaca mulatta. To be noted: rhesus monkey, read-out: Stability. The essentials:
as §3
Background: Liver microsomes are vesicles of endoplasmic reticulum, rich in cytochrome P450 enzymes.

The nature of data set [9]: Phase 2 metabolic stability in rat liver microsomes assessed as compound remaining at 10 uM measured for 1 hr by LC-MS/MS analysis in absence of cofactors. The class given is ADME. The following applies: read-out: Stability. The method, boiled down:
as §2

Data set [10] is described as follows: Metabolic stability in Sprague-Dawley rat plasma assessed as compound remaining at 10 uM after 1 hr by LC-MS/MS analysis. It counts as ADME, cell-free. The following applies: read-out: Stability. The essentials: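 Compound at 5 and 10 µM was incubated at 37°C in Sprague-Dawley rat or cynomolgus monkey plasma. Aliquots taken at 0, 30 and 60 min were quenched with acetonitrile and analyzed by LC-MS/MS. Percent remaining = analyte/internal-standard area ratio at time t divided by that at time 0.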

Data set [11] can be described thus: AUC(0 to infinity) in Sprague-Dawley rat at 0.1 mg/kg, iv administered as bolus injection measured under fasted conditions by LC-MS/MS analysis. It counts as ADME, organism-based. Details: time infinity, dose 0.1 mg/kg, route intravenous. The following applies: plasma. The method, boiled down:
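Male Sprague-Dawley rats (280–330 g), jugular vein cannulated, fasted overnight until 4 h post-dose. Single tail-vein bolus of 0.1, 1, 10 or 30 mg/kg in 50 mM HEPES buffered saline, pH 7.4. Blood drawn 0–24 h into heparin tubes containing NEM. Plasma quantified by LC-MS/MS after NEM derivatization. Noncompartmental analysis: AUClast by linear trapezoidal rule, Cl = dose/AUC0-∞. Mean ± S.D., n = 4–9.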

Data set [12] can be described thus: Protein binding in Sprague-Dawley rat serum at 10 uM after 1 hr by LC-MS/MS analysis. It counts as ADME, cell-free. The following applies: read-out: PB (converted). The method, boiled down:
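Serum from the named species spiked to 10 μM and held 1 h at 37°C, then ultrafiltered through a 5000 Da cutoff device (45 min, 37°C, 1800g). Filtrate and unfiltered serum extracted and measured by LC-MS/MS; % bound = 100 − (Cu/Cs × 100).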

Data set [13] in a line: Apparent oral clearance in Sprague-Dawley rat at 1 mg/kg, po administered via gavage measured under fasted conditions by LC-MS/MS analysis. The class given is ADME, organism-based. Also noted: dose 1 mg/kg, route oral. To be noted: in vivo. The essentials: (§4)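 Fasted male Sprague-Dawley rats (280–330 g) received 0.1, 1, 10 or 30 mg/kg by oral gavage in 50 mM HEPES buffered saline, pH 7.4. Blood drawn at 0.25–24 h into heparin/NEM tubes; plasma analyzed by LC-MS/MS. Cmax taken as observed. AUC by linear trapezoidal rule with extrapolation by λz. Cl/F and Vd/F reported. Mean ± S.D., n = 4–9.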

A short description of data set [14]: Apparent oral clearance in Sprague-Dawley rat at 30 mg/kg, po administered via gavage measured under fasted conditions by LC-MS/MS analysis. To be noted: in vivo. Details: dose 30 mg/kg, route oral. The class given is ADME, organism-based. The method, boiled down: as §4
Data set [15] in a line: Volume of distribution in Sprague-Dawley rat at 0.1 mg/kg, iv administered as bolus injection measured under fasted conditions by LC-MS/MS analysis. The class given is ADME, organism-based. Details: dose 0.1 mg/kg, route intravenous. To be noted: in vivo. The method, boiled down:
(§5)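 Jugular-cannulated male Sprague-Dawley rats, 280–330 g, fasted overnight to 4 h post-dose. Single dose in 50 mM HEPES-buffered saline pH 7.4, by oral gavage or as tail-vein i.v. bolus. Blood into heparin/NEM tubes at 0–24 h. Plasma measured by LC-MS/MS; noncompartmental analysis; Tmax observed; Vd = dose/(AUCinf·λz).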

The nature of data set [16]: Volume of distribution in Sprague-Dawley rat at 1 mg/kg, iv administered as bolus injection measured under fasted conditions by LC-MS/MS analysis. The class given is ADME, organism-based. Details: dose 1 mg/kg, route intravenous. The following applies: in vivo. The method, boiled down:
as §5

Data set [17] can be described thus: Apparent volume of distribution in Sprague-Dawley rat at 30 mg/kg, po administered via gavage measured under fasted conditions by LC-MS/MS analysis. It counts as ADME, organism-based. Also noted: dose 30 mg/kg, route oral. The following applies: in vivo. The essentials:
as §4

A short description of data set [18]: Half life in Sprague-Dawley rat at 0.1 mg/kg, po administered via gavage measured under fasted conditions by LC-MS/MS analysis. The following applies: in vivo. It counts as ADME, organism-based. Also noted: dose 0.1 mg/kg, route oral.
Data set [19] is described as follows: Half life in Sprague-Dawley rat at 1 mg/kg, po administered via gavage measured under fasted conditions by LC-MS/MS analysis. The class given is ADME, organism-based. Also noted: dose 1 mg/kg, route oral. The following applies: in vivo.
The nature of data set [20]: Half life in Sprague-Dawley rat at 10 mg/kg, iv administered as bolus injection measured under fasted conditions by LC-MS/MS analysis. The class given is ADME, organism-based. Also noted: dose 10 mg/kg, route intravenous. To be noted: in vivo.
Data set [21] can be described thus: Oral bioavailability in Sprague-Dawley rat at 30 mg/kg administered via gavage measured under fasted conditions by LC-MS/MS analysis. The following applies: in vivo. The class given is ADME, organism-based.
A short description of data set [22]: Drug recovery in cynomolgus monkey serum protein binding experiment. The following applies: in vitro.

For orientation: Vd/F means the apparent distribution volume after extravascular dosing. Usually Cmax stands for the maximum level reached in the sampled fluid or tissue. By AUC(0-t) is commonly meant exposure summed from dosing to a finite time, without extrapolation to infinity. Broadly, the AUC is the area under the concentration-time curve, a measure of exposure. A word on the CL/F: it is the apparent clearance, not corrected for the fraction that reaches the circulation. One may read the AUC(0-inf) as total exposure, with the tail of the curve extrapolated. The term Vd denotes a proportionality between amount in the body and measured concentration, not a real space. Usually half-life stands for how long it takes for the measured level to halve. The term bioavailability denotes dose-corrected exposure relative to a reference, in per cent. In the case of `O=C(O)c1cccc(-c2cccc(CCS)c2C(=O)O)c1`, the Vd/F in data set [1] worked out at 1.09 L/kg; in data set [17], 2.39 L/kg. Further, the peak concentration (Cmax) in data set [2] turned out to be 57.2 µg/mL. This compound also gave an AUC(0-t) in data set [3] of 86700 ng·h/mL. Besides, the AUC in data set [4] was found to be 63622.1 ng·h/mL. Moreover, the values for the CL/F in data set [5], in [13] and in [14] were 0.95 mL/min/kg, 5.5 mL/min/kg and 8.5 mL/min/kg, respectively. Further, the remaining at 1 h, 10 µM in data set [6] is greater than 90%; in data set [7], greater than 90%; in data set [8] it was greater than 90%; in data set [9], greater than 90%; in [10] it was 64.5%. Besides, the AUC(0-inf) in [11] amounted to 1970 ng·h/mL. Moreover, the fraction unbound at 1 h, 10 µM in data set [12] was 0.025. The Vd turned out to be 0.2 L/kg in [15] and 0.21 L/kg in [16]. Moreover, the half-life in data set [18] was 9.33 h; in data set [19] it was 3.72 h; in data set [20], 3.55 h. Further, the bioavailability in data set [21] is 37.5%. This compound returned a Drug recovery in data set [22] of 80%.
